For one series, the system named is Plasma. The series is described as follows: Prodrug conversion in 80% human plasma assessed as half life of hydrolysis. The format is ADME, cell-free. The essentials: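 80% human plasma prepared in 0.05 M phosphate buffer pH 7.4; prodrug methanol stock (250 µg/mL) mixed 1:1 with plasma and incubated at 37 ± 0.5 °C over 7 h. At intervals, centrifuged cold, supernatant protein-precipitated with methanol, recentrifuged, filtered and analysed by RP-HPLC for residual prodrug and released rhein/boswellic acid. Rate constant from log residual prodrug vs time; triplicate.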

In series [1] the test system is Blood. The series is described as follows: Prodrug conversion in po dosed Wistar rat blood assessed as boswellic acid production from 4 to 7 hrs. It is filed as ADME, organism-based. The following applies: in vivo. An outline of the steps:
(§1)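 Overnight-fasted Wistar rats (water allowed) given prodrug 2.5 mg in 0.5 mL saline orally. Blood taken by retro-orbital puncture at intervals over up to 8 h, processed by methanol protein precipitation and centrifugation, and analysed by RP-HPLC for intact prodrug, rhein and boswellic acid, expressed as percent of administered dose.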

Series [2] deals with Blood. Kind of series: Drug uptake in po dosed Wistar rat blood at 2 hrs. The format is ADME, organism-based. The following applies: in vivo. An outline of the steps:
as §1

The test system of a further series is Intestine. The series is described as follows: Prodrug conversion in rat small intestine homogenate assessed as half life of hydrolysis. As to conditions: tissue homogenate; call rule not given here. It is filed as ADME, tissue-based. An outline of the steps:
(§2)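 Prodrug solution in buffer (250 µg/mL) added to rat stomach or small intestinal homogenate pre-equilibrated at 37 ± 0.5 °C. Samples taken at intervals, centrifuged, supernatant filtered and analysed by RP-HPLC at 211 nm for residual prodrug and released rhein/boswellic acid. Rate constant from log residual prodrug vs time slope; triplicate, mean rate constant.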

The nature of series [3]: Prodrug conversion in phosphate buffer assessed as half life of hydrolysis at pH 7.4. It is filed as physicochemical. The essentials: (§3)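 Prodrug (10 mg) incubated in aqueous buffer (HCl pH 1.2 or phosphate pH 7.4) at 37 ± 0.5 °C, stirred at 100 rpm; aliquots withdrawn with medium replacement at intervals up to 7 h. Residual prodrug and released rhein/boswellic acid quantified by RP-HPLC at 211 nm. First-order rate constant from slope of log residual prodrug vs time; triplicate, mean taken.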

Series [4] relates to Blood. Kind of series: Drug uptake in po dosed Wistar rat blood at 7 hrs. It is filed as ADME, organism-based. The following applies: in vivo. An outline of the steps: as §1
Series [5] in a line: Drug excretion in po dosed Wistar rat urine assessed as boswellic acid up to 24 hrs. The following applies: in vivo. It is filed as ADME, organism-based. The essentials: (§4)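 Wistar rats given prodrug 2.5 mg in 0.5 mL saline orally after overnight fast; urine and feces collected from metabolic cages at intervals over 24 h and pooled. Urine diluted 10-fold and feces 100-fold in phosphate buffer pH 7.4, then analysed by RP-HPLC for intact prodrug, rhein and boswellic acid as percent.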

A short description of series [6]: Drug excretion in po dosed Wistar rat feces assessed as rhein up to 24 hrs. The format is ADME, organism-based. As to conditions: in vivo. The essentials:
as §4

Series [7] is described as follows: Drug excretion in po dosed Wistar rat urine assessed as rhein up to 24 hrs. The following applies: in vivo. The format is ADME, organism-based. An outline of the steps: as §4
Series [8] relates to Blood. Kind of series: Drug uptake in po dosed Wistar rat blood at 3 hrs. It is filed as ADME, organism-based. As to conditions: in vivo. An outline of the steps: as §1
Series [9] is described as follows: Drug excretion in po dosed Wistar rat feces assessed as boswellic acid up to 24 hrs. The following applies: in vivo. The format is ADME, organism-based. An outline of the steps: as §4
The nature of series [10]: Drug excretion in po dosed Wistar rat urine up to 24 hrs. It is filed as ADME, organism-based. As to conditions: read-out: Drug excretion. The essentials:
as §4

Series [11] can be described thus: Chemical stability of the compound in HCl buffer at pH 1.2. The format is physicochemical. An outline of the steps: as §3
The subject of series [12] is Blood. Kind of series: Drug uptake in po dosed Wistar rat blood at 6 hrs. The format is ADME, organism-based. The following applies: in vivo. The essentials:
as §1

Series [13] relates to Blood. The series is described as follows: Drug uptake in po dosed Wistar rat blood at 4 hrs. The following applies: in vivo. The format is ADME, organism-based. The essentials: as §1
Series [14] can be described thus: Drug excretion in po dosed Wistar rat feces up to 24 hrs. As to conditions: faeces, read-out: Drug excretion. It is filed as ADME, organism-based. An outline of the steps:
as §4

Series [15] has as its system Blood. The series is described as follows: Prodrug conversion in po dosed Wistar rat blood assessed as rhein production from 4 to 7 hrs. The format is ADME, organism-based. As to conditions: in vivo. The essentials:
as §1

Series [16] in a line: n-Octanol-phosphate buffer partition coefficient, log P of the compound at pH 7.4. It is filed as physicochemical. The essentials:
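Partition coefficient measured between n-octanol and phosphate buffer pH 7.4, with concentrations read by UV–visible spectrophotometry.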

A further series relates to Stomach. Kind of series: Metabolic stability in rat stomach homogenate. It is filed as ADME, tissue-based. The following applies: tissue homogenate. The essentials:
as §2

For series [17], the system named is Blood. The series is described as follows: Drug uptake in po dosed Wistar rat blood at 5 hrs. It is filed as ADME, organism-based. As to conditions: in vivo. The essentials:
as §1

Usually logD stands for the decadic logarithm of the distribution of all forms, ionised or not, between an organic phase and buffer at a given pH. Read a low logD as lower lipophilicity. `CC1(C)CC[C@]2(C)CC[C@]3(C)C(=CC[C@@H]4[C@@]5(C)CC[C@@H](O)[C@](C)(C(=O)Oc6cccc7c6C(=O)c6c(OC(=O)[C@@]8(C)[C@H](O)CC[C@@]9(C)[C@H]8CC[C@]8(C)[C@@H]9CC=C9[C@@H]%10CC(C)(C)CC[C@]%10(C)CC[C@]98C)cc(C(=O)O)cc6C7=O)[C@@H]5CC[C@]43C)[C@@H]2C1`: the t1/2 with Plasma came out at 3.102 h; in the series with Intestine it was 2.672 h; in [3] it was 3.205 h. For the same molecule, the Drug metabolism result in the series on Blood [1] and in the series on Blood [15] was “Active” each time. Moreover, the Drug uptake is 93.6% with Blood [2]; 3.4% with Blood [4]; 70.43% in the series on Blood [8]; 12% with Blood [12]; 34.5% in the series with Blood [13]; 22% in the series with Blood [17]. Further, the Drug excretion in series [5] is listed as 8.9%; in series [6], “Not Active”; in [7], 7.1%; in [9], 4.59%. For the same molecule, the dose excreted at 24 h in series [10] is 6.2%; in series [14], 3.1%. In addition, the Stability entry (in series [11]; with Stomach) was “Stable” throughout. The same molecule came in with a logD in [16] of 2.57.

The molecule `O=C(O)c1cc(O)c2c(c1)C(=O)c1cccc(O)c1C2=O` [RHEIN] had a logD in series [16] of 0.24.

The record behind these values is ChEMBL document CHEMBL2203279, “Synthesis and pharmacokinetic profile of rhein- boswellic acid conjugate” (Bioorg Med Chem Lett, 2012).
